Assay results as given in ChEMBL document CHEMBL1158686, “Three new taxane diterpenoids from Taxus sumatrana” (2005).

Tests used:
Format in all cases: functional
[1] = test system: A498; experiment: Cytotoxicity against human A498 cells assessed as growth inhibition after at 30 ug/ml 48 hrs by SRB assay; details: A498, 48 h
Method in brief: (§1)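 Adherent cells were seeded at 5000–40 000 cells/well according to doubling time and preincubated 24 h at 37 °C in 5% CO2 and humidified air. Drug was diluted in complete medium with 50 µg/mL gentamicin and exposed for 48 h under the same conditions. Cells were fixed in situ with cold TCA (10% final, 60 min, 4 °C), stained with 0.4% SRB in 1% HOAc, solubilized in 10 mM Tris base, and read at 515 nm.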

[2] = test system: NCI-H226; experiment: Cytotoxicity against human NCI-H226 cells assessed as growth inhibition after at 30 ug/ml 48 hrs by SRB assay; details: NCI-H226, 48 h; method in brief: as §1
[3] = test system: A549; experiment: Cytotoxicity against human A549 cells assessed as growth inhibition after at 30 ug/ml 48 hrs by SRB assay; details: A549, 48 h; method in brief: as §1
[4] = test system: PC-3; experiment: Cytotoxicity against human PC-3 cells assessed as growth inhibition after at 30 ug/ml 48 hrs by SRB assay; details: PC-3, 48 h; method in brief: as §1

SMILES | inhibition at 30 µg/mL [1] | inhibition at 30 µg/mL [2] | inhibition at 30 µg/mL [3] | inhibition at 30 µg/mL [4]
CC(=O)O[C@@]12CO[C@@H]1C[C@H](O)[C@@]1(C)C(=O)[C@H](O)C3=C(C)[C@@H](O)C[C@@](O)([C@@H](OC(=O)c4ccccc4)[C@H]21)C3(C)C | 27% | 5.7% | 12.2% | 1.6%
CC(=O)O[C@H]1C(=O)[C@@]2(CO)[C@H]([C@H](OC(=O)c3ccccc3)[C@]3(O)C[C@H](O)C(C)=C1C3(C)C)[C@]1(OC(C)=O)CO[C@@H]1C[C@@H]2O | 26.7% | 44.6% | 0% | 47.7%
CC(=O)O[C@@]12CO[C@@H]1C[C@H](O)[C@@]1(C)C(=O)C(=O)C3=C(C)[C@@H](O)C[C@@](O)([C@@H](OC(=O)c4ccccc4)[C@H]21)C3(C)C | 79.1% | 97.3% | 54.7% | 100%
CC(=O)O[C@@]12CO[C@@H]1C[C@H](O)[C@@]1(CO)C(=O)[C@H](O)C3=C(C)[C@@H](O)C[C@@](O)([C@@H](OC(=O)c4ccccc4)[C@H]21)C3(C)C | 16.6% | 32% | 0% | 2.3%
CC(=O)O[C@H]1C(=O)[C@@]2(CO)[C@H]([C@H](OC(=O)c3ccccc3)[C@]3(O)CC(=O)C(C)=C1C3(C)C)[C@]1(OC(C)=O)CO[C@@H]1C[C@@H]2O | 79.8% | 84.7% | 45.4% | 88.2%
CC(=O)O[C@H]1C[C@H]2OC[C@@]2(OC(C)=O)[C@H]2[C@H](OC(=O)c3ccccc3)[C@]3(C(C)(C)O)C[C@H](O)C(C)=C3[C@@H](O)[C@H](OC(C)=O)[C@]12C | 21.7% | 19.9% | 27.1% | 1.9%
CC(=O)O[C@@]12CO[C@@H]1C[C@H](O)[C@@]1(C)C(=O)[C@H](O)C3=C(C)C(=O)C[C@@](O)([C@@H](OC(=O)c4ccccc4)[C@H]21)C3(C)C | 29.7% | 49.2% | 43.9% | 65.3%
CC(=O)O[C@H]1C(=O)[C@@]2(C)[C@H]([C@H](OC(=O)c3ccccc3)[C@]3(O)C[C@H](OC(=O)[C@H](O)[C@@H](NC(=O)c4ccccc4)c4ccccc4)C(C)=C1C3(C)C)[C@]1(OC(C)=O)CO[C@@H]1C[C@@H]2O [PACLITAXEL] | 98.2% | 71.2% | 79.7% | 91.7%
CC(=O)OC[C@H]1[C@H]2[C@H](O)[C@]3(C(C)(C)O)C[C@H](O)C(C)=C3[C@@H](O)[C@H](OC(=O)c3ccccc3)[C@]2(C)[C@@H](OC(C)=O)C[C@@H]1OC(C)=O [TASUMATROL F] | 83% | 78.5% | 72.6% | 95%
CC(=O)O[C@H]1C[C@H](OC(C)=O)[C@]2(C)[C@@H]3[C@H](OC[C@]13OC(=O)c1ccccc1)[C@]1(C(C)(C)O)C[C@H](O)C(C)=C1[C@@H](O)[C@@H]2OC(C)=O [TASUMATROL G] | 15.3% | 78.9% | 24.1% | 58.9%
CC(=O)OC[C@]1(O)[C@@H](OC(C)=O)C[C@H](OC(C)=O)[C@]2(C)[C@@H]1[C@H](O)[C@]1(C(C)(C)O)C[C@H](O)C(C)=C1[C@@H](O)[C@@H]2OC(=O)c1ccccc1 [TASUMATROLS E] | 100% | 84.8% | 91.3% | 94.7%
CC(=O)O[C@H]1C[C@H](OC(C)=O)[C@]2(C)[C@@H]([C@@H]1CO)[C@H](OC(C)=O)[C@]1(C(C)(C)O)C[C@H](O)C(C)=C1[C@@H](O)[C@@H]2OC(C)=O [TAXAYUNTIN G] | 21.2% | 29.3% | 0% | 1.4%
C=C1[C@@H](O)C[C@H](OC(C)=O)[C@@]2(COC(=O)c3ccccc3)[C@@H](OC(C)=O)[C@H](OC(C)=O)[C@]3(O)[C@@]4(C)CO[C@]3(C)C(=O)C[C@H]4[C@@H](OC(C)=O)[C@H]12 [TAXININ M] | 24.3% | 11.1% | 14.6% | 0%
CC(=O)O[C@@]12CO[C@@H]1C[C@H](O)[C@]1(C)[C@@H]2[C@H](OC(=O)c2ccccc2)[C@]23C[C@H](O)C(C)=C2[C@@]1(O)C(=O)OC3(C)C [WALLIFOLIOL] | 27.9% | 29.1% | 16.7% | 6.4%
